{"data": "Measurements from different studies", "cell line": "BT-549", "read-out": "cell growth or viability", "note": "Protocols differ between the studies behind these lines."}
{"SMILES": "COc1cccc(Oc2ccccc2NC(=O)CNC(=O)c2cccc3ccccc23)c1", "technique": "SRB", "time": "48 h", "endpoint": "GI50", "value": "295 nM"}
{"SMILES": "COc1ccc(-c2ccc(-c3ccc(C(=N)N)nc3)s2)cc1", "technique": "SRB", "endpoint": "GI50", "value": "1700 nM"}
{"SMILES": "O=C1Nc2ccccc2C1=NNc1nnc2n1N=C(c1ccccc1)CS2", "technique": "SRB", "tested at": "10 µM", "endpoint": "inhibition", "value": "28%"}
{"SMILES": "C#C[C@@]1(O)[C@@H](CO)O[C@@H](n2cc(Br)c3c(N)ncnc32)[C@@H]1O", "technique": "SRB", "endpoint": "GI50", "value": "147 nM"}
{"SMILES": "COc1cccc2c1C(=O)c1c(O)c3c(c(O)c1C2=O)C[C@@](O)(C(=O)CO)C[C@@H]3O[C@H]1C[C@H](N)[C@H](O)[C@H](C)O1", "technique": "neutral red", "time": "48 h", "endpoint": "IC50", "value": "1.05 µg/mL"}
{"SMILES": "CC(=O)O[C@@]12CO[C@@H]1C[C@H](O)[C@@]1(C)C(=O)[C@H](O)C3=C(C)[C@@H](OC(=O)[C@H](O)[C@@H](NC(=O)OC(C)(C)C)c4ccccc4)C[C@@](O)([C@@H](OC(=O)c4ccccc4)[C@H]21)C3(C)C", "technique": "ATP luminescence", "time": "72 h", "endpoint": "IC50", "value": "1 nM"}
{"SMILES": "COc1cc(-c2ccc(-c3ccc(C(=N)N)nc3)s2)cc(OC)c1OC", "technique": "SRB", "endpoint": "GI50", "value": "1670 nM"}
{"SMILES": "COc1ccc(C(=O)/C=C/c2cccc(Cl)c2Cl)cc1S(N)(=O)=O", "technique": "SRB", "time": "48 h", "endpoint": "GI50", "value": "4700 nM"}
{"SMILES": "Cl.Oc1cccc2c1[nH]c1c(C3=CC4(O)CC/C=C\\CCCCN5CCC3C3(CC6/C=C\\CCCCN6C43)C5)nccc12 (single isomer, unassigned; (+))", "technique": "neutral red", "time": "48 h", "endpoint": "IC50", "value": "1.05 µg/mL"}
{"SMILES": "CC(=O)O[C@H]1C(=O)[C@@]2(C)[C@H]([C@H](OC(=O)c3ccccc3)[C@]3(O)C[C@H](OC(=O)[C@H](O)[C@@H](NC(=O)c4ccccc4)c4ccccc4)C(C)=C1C3(C)C)[C@]1(OC(C)=O)CO[C@@H]1C[C@@H]2O", "technique": "ATP luminescence", "time": "72 h", "endpoint": "IC50", "value": "3.1 nM"}
{"SMILES": "COc1ccc(C(=O)/C=C/c2cccc3ccccc23)cc1S(N)(=O)=O", "technique": "SRB", "time": "48 h", "endpoint": "GI50", "value": "1800 nM"}
